Data set [1] has as its target T1, Nonstructural protein 5A (Hepatitis C virus) (UniProt Q5L478).
T1 sequence (whole entry): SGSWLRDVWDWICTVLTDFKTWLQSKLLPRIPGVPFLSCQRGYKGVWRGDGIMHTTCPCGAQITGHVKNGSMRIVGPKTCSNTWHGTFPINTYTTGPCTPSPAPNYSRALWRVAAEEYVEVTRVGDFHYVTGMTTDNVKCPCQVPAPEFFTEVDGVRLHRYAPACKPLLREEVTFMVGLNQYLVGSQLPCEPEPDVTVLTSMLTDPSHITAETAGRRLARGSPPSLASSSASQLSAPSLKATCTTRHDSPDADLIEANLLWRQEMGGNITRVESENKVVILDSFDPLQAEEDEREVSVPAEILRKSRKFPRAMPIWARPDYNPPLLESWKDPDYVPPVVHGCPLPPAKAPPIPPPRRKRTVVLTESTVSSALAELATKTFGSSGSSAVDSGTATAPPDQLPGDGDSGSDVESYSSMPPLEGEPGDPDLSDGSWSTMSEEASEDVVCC
The data set can be described thus: Potency index, ratio of AV-4025 IC50 to test compound IC50 for inhibition of HCV genotype 3a NS5A infected in Huh7 cells assessed as reduction in viral replication incubated 3 days and measured by bright Glo-luciferase reporter gene assay. The data set is classed as cell-based. Particulars: Hepatitis C virus subtype 3a; time 3.0 day. A general note: A reporter such as luciferase makes a cellular process visible.

A short description of data set [2]: Cytotoxicity against HCV genotype 1b NS5A infected human HuH7 cells assessed as reduction in cell viability measured after 72 hrs by CellTiter-Glo assay. The note with it: HuH7 cells infected with HCV genotype 1b NS5A. (In general: ATP-based viability assays read luminescence as a measure of living cells.)
Data set [3] is described as follows: AUC (0 to infinity) in Sprague-Dawley rat at 10 mg/kg, po measured after 24 hrs by LC-MS/MS analysis. Also noted: route oral, time 24 hrs, dose 10 mg/kg. The note with it: in vivo; for AUC(0-inf): Sprague-Dawley. The data set is classed as ADME, organism-based. In a few lines: (§1)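 Male Sprague-Dawley rats (8–10 weeks), jugular-vein catheterized and fasted 12 h with water available. Oral dose of 10 mg/kg given in 0.5% methyl cellulose. Blood taken into EDTA at 15, 30 min and 1, 2, 4, 8 and 24 h. Plasma protein-precipitated with acetonitrile containing tolbutamide internal standard, held at −20 °C for 15 min, centrifuged, then analysed by LC-MS/MS.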

Data set [4] can be described thus: AUC (0 to infinity) in Sprague-Dawley rat at 2 mg/kg, iv measured after 24 hrs by LC-MS/MS analysis. The format is ADME, organism-based. Also noted: route intravenous, dose 2 mg/kg, time 24 hrs. Particulars: in vivo. The procedure, abridged:
(§2)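 Male Sprague-Dawley rats (8–10 weeks), jugular-vein catheterized and fasted 12 h with water available. Intravenous dose of 2 mg/kg given in 10% DMSO/10% Solutol/80% 0.05 M N-methylglucamine. Blood taken into EDTA at 5, 15, 30 min and 1, 2, 4, 8 and 24 h. Plasma precipitated with acetonitrile plus tolbutamide internal standard, then analysed by LC-MS/MS.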

The nature of data set [5]: MRT (0 to infinity) in Sprague-Dawley rat at 2 mg/kg, iv measured after 24 hrs by LC-MS/MS analysis. The data set is classed as ADME, organism-based. The note with it: in vivo. In a few lines: as §2
Data set [6] can be described thus: Tmax in Sprague-Dawley rat at 10 mg/kg, po measured after 24 hrs by LC-MS/MS analysis. Particulars: in vivo. The data set is classed as ADME, organism-based. The procedure, abridged:
as §1

A short description of data set [7]: AUClast in Sprague-Dawley rat at 10 mg/kg, po measured after 24 hrs by LC-MS/MS analysis. The format is ADME, organism-based. Also noted: route oral, dose 10 mg/kg, time 24 hrs. The note with it: in vivo. The procedure, abridged:
as §1

Data set [8] is described as follows: Half life in Sprague-Dawley rat at 2 mg/kg, iv measured after 24 hrs by LC-MS/MS analysis. The note with it: in vivo. The data set is classed as ADME, organism-based. The procedure, abridged:
as §2

Data set [9] can be described thus: MRTlast in Sprague-Dawley rat at 10 mg/kg, po measured after 24 hrs by LC-MS/MS analysis. The data set is classed as ADME, organism-based. Particulars: in vivo. The procedure, abridged:
as §1

Data set [10] is described as follows: Half life in Sprague-Dawley rat at 10 mg/kg, po measured after 24 hrs by LC-MS/MS analysis. The format is ADME, organism-based. Particulars: in vivo; for half-life: Sprague-Dawley. The procedure, abridged: as §1
A short description of data set [11]: MRT (0 to infinity) in Sprague-Dawley rat at 10 mg/kg, po measured after 24 hrs by LC-MS/MS analysis. The data set is classed as ADME, organism-based. Particulars: in vivo. In a few lines: as §1
The nature of data set [12]: Tmax in Sprague-Dawley rat at 2 mg/kg, iv measured after 24 hrs by LC-MS/MS analysis. The data set is classed as ADME, organism-based. Particulars: in vivo. In a few lines:
as §2

A short description of data set [13]: Cmax in Sprague-Dawley rat at 10 mg/kg, po measured after 24 hrs by LC-MS/MS analysis. The data set is classed as ADME, organism-based. More on the design: route oral, time 24 hrs, dose 10 mg/kg. The note with it: in vivo. In a few lines:
as §1

Data set [14] in a line: MRTlast in Sprague-Dawley rat at 2 mg/kg, iv measured after 24 hrs by LC-MS/MS analysis. Particulars: in vivo. The format is ADME, organism-based. In a few lines: as §2
Data set [15] in a line: Oral bioavailability in Sprague-Dawley rat at 10 mg/kg, po measured after 24 hrs by LC-MS/MS analysis. The format is ADME, organism-based. Particulars: in vivo. The procedure, abridged:
as §1

A short description of data set [16]: Cmax in Sprague-Dawley rat at 2 mg/kg, iv measured after 24 hrs by LC-MS/MS analysis. The data set is classed as ADME, organism-based. Also noted: route intravenous, dose 2 mg/kg, time 24 hrs. The note with it: in vivo. In a few lines:
as §2

The nature of data set [17]: AUClast in Sprague-Dawley rat at 2 mg/kg, iv measured after 24 hrs by LC-MS/MS analysis. The data set is classed as ADME, organism-based. Also noted: route intravenous, time 24 hrs, dose 2 mg/kg. The note with it: in vivo. In a few lines: as §2

Each structure is given as a SMILES string.

As for `COC(=O)NC(C(=O)N1CCC[C@H]1c1ncc(-c2ccc(C#CC#Cc3cnc([C@@H]4CCCN4C(=O)C(NC(=O)OC)C(C)C)[nH]3)cc2)[nH]1)c1ccccc1` (single isomer, unassigned), the Ratio IC50 in data set [1] was 6.8. For the same compound, in [2], the CC50 at 72 h is greater than 10 µM.
As for `COC(=O)N[C@H](C(=O)N1CCC[C@H]1c1ncc(-c2ccc(C#CC#Cc3cnc([C@@H]4CCCN4C(=O)[C@H](NC(=O)OC)c4ccccc4)[nH]3)c(-c3ccccc3)c2)[nH]1)C(C)C.Cl.Cl`, the AUC(0-inf) in [3] is 13100 ng·h/mL; in data set [4] it was 8330 ng·h/mL. Further, the mean residence time (MRT inf) in data set [5] is 1.3 h; in data set [11] it was 3.1 h. Further, the Tmax in [6] (Sprague-Dawley, read-out: Tmax) stood at 2 h; in [12] it was 4.98 min. Besides, the exposure AUC(0-t) at 24 h was 12600 ng·h/mL in data set [7] and 8260 ng·h/mL in data set [17]. For the same compound, the half-life in data set [8] was 1.2 h; in data set [10] it was 1.6 h. Moreover, the MRT last at 24 h in data set [9] is 2.8 h; in [14], 1.2 h. For the same compound, the peak concentration (Cmax) in data set [13] (Sprague-Dawley, read-out: Cmax) came out at 2980 ng/mL; in [16] it was 7760 ng/mL. For the same compound, in data set [15], the bioavailability was determined as 31%. In data set [2], the CC50 at 72 h was greater than 10 µM.
For `COC(=O)N[C@H](C(=O)N1CCC[C@H]1c1ncc(-c2ccc(C#CC#Cc3cnc([C@@H]4CCCN4C(=O)[C@H](NC(=O)OC)c4ccccc4)[nH]3)cc2)[nH]1)C(C)C`, the Ratio IC50 in data set [1] is 13. Also, the cytotoxic concentration (CC50) at 72 h in data set [2] was greater than 10 µM.
`COC(=O)N[C@H](C(=O)N1CCC[C@H]1c1ncc(-c2ccc(C#CC#Cc3cnc([C@@H]4CCCN4C(=O)[C@H](NC(=O)OC)c4ccccc4)[nH]3)c(-c3cccc(F)c3F)c2)[nH]1)C(C)C.Cl.Cl` displayed an exposure (AUC) in data set [3] (24 h) of 328.7 ng·h/mL. This compound also yielded an AUC(0-inf) in data set [4] of 2730 ng·h/mL. For the same compound, the MRT inf turned out to be 3.3 h in data set [5] and 0.4 h in data set [11]. The Tmax came to 0.7 h in data set [6] (10 mg/kg, 24 h) and 4.98 min in [12]. Also, the values for the AUC(0-t) at 24 h in data set [7] and in data set [17] were 271 ng·h/mL and 2720 ng·h/mL, respectively. Also, in [8], the half-life was 3.2 h. The MRT last at 24 h amounted to 0.3 h in data set [9] and 3.2 h in data set [14]. In [10] (10 mg/kg, 24 h), this compound yielded a t1/2 of 2.5 h. Moreover, the Cmax in data set [13] (24 h) was 15.2 ng/mL; in data set [16], 1160 ng/mL. The same compound showed a bioavailability in data set [15] of 2.4%. In addition, in data set [2], the 50% cytotoxic concentration (CC50) at 72 h is greater than 10 µM.
For `COC(=O)N[C@H](C(=O)N1CCC[C@H]1c1ncc(-c2ccc(C#CC#Cc3cnc([C@@H]4CCCN4C(=O)[C@H](NC(=O)OC)c4ccccc4)[nH]3)c(-c3cccc(F)c3F)c2)[nH]1)C(C)C`, the total exposure AUC(0-inf) in data set [3] worked out at 61.7 ng·h/mL; in data set [4], 285 ng·h/mL. In addition, the MRT inf in data set [5] is 4.7 h; in data set [11] it was 1.5 h. The Tmax in [6] (Sprague-Dawley, read-out: Tmax) amounted to 1 h; in [12] it was 4.98 min. For the same compound, the AUC(0-t) at 24 h in [7] is 58.7 ng·h/mL; in data set [17], 279 ng·h/mL. The half-life was 4.6 h in [8] and 0.6 h in data set [10]. Moreover, the values for the mean residence time (MRT last) at 24 h in [9] and in data set [14] were 1.4 h and 4.2 h, respectively. Moreover, the Cmax was determined as 38.3 ng/mL in [13] (Sprague-Dawley, read-out: Cmax) and 114 ng/mL in data set [16]. The bioavailability in data set [15] worked out at 4.3%.
Turning to `COC(=O)N[C@H](C(=O)N1CCC[C@H]1c1ncc(-c2ccc(C#CC#Cc3cnc([C@@H]4CCCN4C(=O)[C@@H](NC(=O)OC)C(C)C)[nH]3)cc2)[nH]1)c1ccccc1`, in data set [2], the CC50 at 72 h is greater than 10 µM.
Same read-out and setting: the value for `COC(=O)N[C@H](C(=O)N1CCC[C@H]1c1ncc(-c2cc(F)c(C#CC#Cc3cnc([C@@H]4CCCN4C(=O)[C@H](NC(=O)OC)c4ccccc4)[nH]3)c(-c3ccccc3)c2)[nH]1)C(C)C` was greater than 10 µM.
Consider `COC(=O)N[C@H](C(=O)N1CCC[C@H]1c1ncc(-c2ccc(C#CC#Cc3cnc([C@@H]4CCCN4C(=O)[C@H](NC(=O)OC)c4ccccc4)[nH]3)c(N(C)c3ccccc3)c2)[nH]1)C(C)C`, for which the CC50 at 72 h in data set [2] is greater than 10 µM.

As usually defined, the CC50 is the concentration that lowers cell viability or growth by half. What is called AUC(0-inf) is total exposure, with the tail of the curve extrapolated. Read a low AUC(0-inf) as low exposure. As usually defined, the MRT inf is the average time that molecules of a dose stay in the body. One may read the Tmax as the time from dosing to the highest level. Broadly, the AUC(0-t) is exposure summed from dosing to a finite time, without extrapolation to infinity. Low readings indicate less exposure, high ones more exposure. One may read the half-life as the time in which the quantity being followed falls by half. A higher half-life goes with slow decline. By MRT last is commonly meant a mean duration of stay, worked out from the concentration-time curve. For orientation: Cmax means the highest concentration seen after dosing. The term bioavailability denotes the share of a dose that reaches the circulation, judged against a reference dose that is usually intravenous. What is called AUC is the area under the concentration-time curve, a measure of exposure. Higher therefore signals high exposure.

The values are drawn from ChEMBL document CHEMBL4665875, “Synthesis, biological evaluation and in silico modeling of novel pan-genotypic NS5A inhibitors” (Bioorg Med Chem, 2020).
